Compound in series [1]: COc1cc(OC)c(C(=O)/C=C/c2ccccc2)c(O)c1CN1CCCCC1
Put plainly: Inhibition of Sprague-Dawley rat brain AChE using acetylthiocholin iodide as substrate at 4.4 uM by Michaelis-Menten equation. Summed up: (§1)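 Kinetic analysis: Km and vmax were determined at several inhibitor concentrations. Ki for the free enzyme came from a linear replot of slope against inhibitor concentration. Ki′ for the enzyme–substrate complex came from a linear replot of intercept against inhibitor concentration.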

Compound in series [2]: COc1cc(OC)c(C(=O)/C=C/c2ccccc2)c(O)c1CN1CCCCC1
Put plainly: Inhibition of Sprague-Dawley rat brain AChE using acetylthiocholin iodide as substrate at 2.2 uM by Michaelis-Menten equation. Summed up: as §1

B1: Acetylcholinesterase (Rattus norvegicus), P37136 (protein)
chain: MRPPWYPLHTPSLASPLLFLLLSLLGGGARAEGREDPQLLVRVRGGQLRGIRLKAPGGPVSAFLGIPFAEPPVGSRRFMPPEPKRPWSGILDATTFQNVCYQYVDTLYPGFEGTEMWNPNRELSEDCLYLNVWTPYPRPTSPTPVLIWIYGGGFYSGASSLDVYDGRFLAQVEGTVLVSMNYRVGTFGFLALPGSREAPGNVGLLDQRLALQWVQENIAAFGGDPMSVTLFGESAGAASVGMHILSLPSRSLFHRAVLQSGTPNGPWATVSAGEARRRATLLARLVGCPPGGAGGNDTELISCLRTRPAQDLVDHEWHVLPQESIFRFSFVPVVDGDFLSDTPDALINTGDFQDLQVLVGVVKDEGSYFLVYGVPGFSKDNESLISRAQFLAGVRIGVPQASDLAAEAVVLHYTDWLHPEDPAHLRDAMSAVVGDHNVVCPVAQLAGRLAAQGARVYAYIFEHRASTLTWPLWMGVPHGYEIEFIFGLPLDPSLNYTVEERIFAQRLMQYWTNFARTGDPNDPRDSKSPRWPPYTTAAQQYVSLNLKPLEVRRGLRAQTCAFWNRFLPKLLSATDTLDEAERQWKAEFHRWSSYMVHWKNQFDHYSKQERCSDL
Turning to B1, in series [1], the Km was 4.63 mM and the Vmax was determined as 0.0212 deltaA/min. For the same protein, in series [2], the Michaelis constant (Km) turned out to be 4.18 mM and the Vmax is 0.0288 deltaA/min.

These data come from ChEMBL document CHEMBL3352678, “Synthesis and acetylcholinesterase inhibitory activity of Mannich base derivatives flavokawain B” (Bioorg Med Chem Lett, 2014).
